Compounds with a hit are over-represented: about 0.99% of the library has one in this group of screens.
Rce1 inh = yeast Rce1p protease inhibitors, primary screen, biochemical, fluorescence, cell-free homogeneous; calls only; actives 0.27% (n = 290,000); yeast membranes, quenched prenylated peptide cleavage fluorescence; CAAX prenyl protease 2 (Saccharomyces cerevisiae (strain ATCC 204508 / S288c)), Q03530;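 active = fall in fluorescence gain of 50% or more versus controls, with final raw signal at or below 3038400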;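 also: plate controls were neutral control wells for no effect and wells lacking membranes for full effect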
STK33 kinase inh = inhibitors of purified STK33 kinase, primary screen, biochemical, ADP-Glo luminescence, homogeneous, cell-free; Serine/threonine-protein kinase 33 (Homo sapiens), Q9BYT3; MBP phosphorylation; inhibition, % at 10 µM; actives 0.073% (n = 320,000);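 active = inhibition at or above 25%, using the most active replicate where run in duplicate; inactive = inhibition below 25%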
Target sequence (Q9BYT3 whole entry, looked up): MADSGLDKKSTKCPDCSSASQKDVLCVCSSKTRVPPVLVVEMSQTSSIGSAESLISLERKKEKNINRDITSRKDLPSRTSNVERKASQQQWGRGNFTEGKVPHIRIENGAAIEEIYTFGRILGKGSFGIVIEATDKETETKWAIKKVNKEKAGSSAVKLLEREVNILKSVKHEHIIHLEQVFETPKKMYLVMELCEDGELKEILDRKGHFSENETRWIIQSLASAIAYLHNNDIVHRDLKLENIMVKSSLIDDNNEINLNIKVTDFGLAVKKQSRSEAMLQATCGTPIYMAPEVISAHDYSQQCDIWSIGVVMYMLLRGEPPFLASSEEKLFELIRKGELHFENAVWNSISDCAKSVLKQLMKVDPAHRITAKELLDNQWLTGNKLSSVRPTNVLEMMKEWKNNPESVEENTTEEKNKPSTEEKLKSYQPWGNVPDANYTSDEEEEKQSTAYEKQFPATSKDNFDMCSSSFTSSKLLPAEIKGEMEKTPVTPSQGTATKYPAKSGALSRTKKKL
AI-2 QS mod = Vibrio harveyi AI-2 quorum sensing modulators, primary screen, JMH597 strain, luminescence/OD600 ratio; activity change, % at 7.5 µM; actives 0.4% (n = 300,000); AID 2094, 2009; Vibrio harveyi JMH597 AI-2 luminescence/OD600 ratio, 9 h; active compounds read low; strain lacks LuxN and CqsS sensors; 0 = neutral-control median; in the data active = activity change below about -75%, passing the limit was not always enough;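 also: luminescence divided by OD600 gain over 9 h not by final OD600 alone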
GSK3B inh = human GSK3beta kinase inhibitors, primary screen, biochemical, cell-free homogeneous, HTS | Glycogen synthase kinase-3 beta (Homo sapiens), P49841 | GST-GSK3beta kinase, ADP-Glo luminescence, 60 min; active compounds read low | activity score (negative = inhibition), % at 10 µM | actives 0.038% (n = 300,000);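 active = more than half of replicate wells score below -50%, meaning over 50% inhibition versus plate controls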;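 also: 0% = median DMSO wells and -100% = median GW8510 positive control wells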
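Test system – GST-tagged human GSK3beta kinase, cell-free · Incubation – 60 min enzyme reaction, room temperature · Signal – ADP-Glo luminescence · Also added – peptide substrate and ATP at 25 µM · Controls – DMSO neutral wells and GW8510 at 20 µM as positive · Buffer or medium – Tris/MgCl2 kinase buffer · Measure – Luminescence-derived activity versus plate DMSO and GW8510 wells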
DYRK1A inh = rat Dyrk1A kinase inhibitors, primary screen, biochemical, single point, plate reader; Dual specificity tyrosine-phosphorylation-regulated kinase 1A (Rattus norvegicus), Q63470; ADP-Glo luminescence, NFATc1 peptide; inhibition, % at 12.5 µM; actives 0.43% (n = 310,000); AID 504441, 2011; in the data active = inhibition above about 50%;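 also: plate controls were vehicle with enzyme for no effect and no enzyme for full effect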
GSK3 alpha inh = blockers of GSK3A enzyme activity – biochemical, luminescence, cell-free homogeneous, HTS, primary screen | Glycogen synthase kinase-3 alpha (Homo sapiens), P49840 | GSK-3 alpha kinase, ADP-Glo luminescence, 60 min | inhibition, % at 10 µM | actives 0.1% (n = 320,000) | AID 2650, 2010;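 active = more than half of replicates show inhibition above 20%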;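 also: GST-tagged GSK-3 alpha with peptide substrate and 25 µM ATP; 0% = DMSO neutral wells and 100% = GW8510 positive control wells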
Active calls of the source: *.

For CC(C)S(=O)(=O)C1=NSC2=NC(=O)/C(=C\c3ccc(-c4ccccc4)o3)C(=N)N21 the results were Rce1 inh inactive, STK33 kinase inh 15, AI-2 QS mod 16, GSK3B inh 5, DYRK1A inh 47 and GSK3 alpha inh 7.
For CC(=O)c1c(O)cc(O)c(C(C)=O)c1O the results were Rce1 inh active, STK33 kinase inh 2, AI-2 QS mod -24, GSK3B inh 2, DYRK1A inh 22 and GSK3 alpha inh -2.
Screening Cc1ccc(C(=O)c2coc3cc([N+](=O)[O-])c(O)c([N+](=O)[O-])c23)cc1 returned Rce1 inh inactive, STK33 kinase inh -1, AI-2 QS mod -90*, GSK3B inh 3, DYRK1A inh 1 and GSK3 alpha inh -5.
For O=C(CSc1ccc2nnc(-c3cccnc3)n2n1)Nc1ccccc1C(F)(F)F the results were Rce1 inh inactive, STK33 kinase inh 0, AI-2 QS mod 20, GSK3B inh 3, DYRK1A inh -7 and GSK3 alpha inh -3.
Cn1nnnc1Sc1ncnc2scc(-c3ccc(-c4ccccc4)cc3)c12 was read as STK33 kinase inh -1, DYRK1A inh -1 and GSK3 alpha inh 2.
COc1cc2c(cc1OC)C(SC)=NC1(CCCC1)C2 was read as STK33 kinase inh -1, AI-2 QS mod 9, GSK3B inh -1, DYRK1A inh -1 and GSK3 alpha inh 1.
`CCc1nc(Nc2ccc3c(c2)OCO3)c2oc3ccccc3c2n1` gave Rce1 inh inactive, STK33 kinase inh 0, AI-2 QS mod 4, GSK3B inh -1, DYRK1A inh 8 and GSK3 alpha inh -3.
O=C(CN1C(=O)c2cccc3cccc1c23)Nc1ccc(S(=O)(=O)Nc2nccs2)cc1 was read as Rce1 inh inactive, STK33 kinase inh 1, AI-2 QS mod -96*, GSK3B inh -4, DYRK1A inh -3 and GSK3 alpha inh 0.
`Cc1cc(N/N=C/c2ccc(O)c(C)c2O)nc(-c2ccccc2O)n1` gave Rce1 inh active, STK33 kinase inh 0, AI-2 QS mod 3, GSK3B inh 1 and GSK3 alpha inh -1.
For Cc1ccccc1OCC(=O)Nc1ccc(S(=O)(=O)N2CCCC2)cc1 the results were Rce1 inh inactive, AI-2 QS mod -79*, GSK3B inh 1 and DYRK1A inh 9.
`Cc1ccccc1C(C)NS(=O)(=O)c1ccc2c(c1)OCCO2` (stereo not drawn) gave STK33 kinase inh 0, DYRK1A inh -3 and GSK3 alpha inh -3.
`Cc1cc(C)c2cc(C#N)c(NCCCNC(=O)CCC(=O)O)nc2c1` gave Rce1 inh active, STK33 kinase inh 1, AI-2 QS mod 23, GSK3B inh -3 and DYRK1A inh 3.

Compound activity: PubChem BioAssay, Broad Institute
